# Assay results pooled from the literature.
# Protocols differ between the studies behind these lines.
# Target: SNF-related serine/threonine-protein kinase (SNRK, Homo sapiens, UniProt Q9NRH2)
# Residues used in one study (Q9NRH2 1-765): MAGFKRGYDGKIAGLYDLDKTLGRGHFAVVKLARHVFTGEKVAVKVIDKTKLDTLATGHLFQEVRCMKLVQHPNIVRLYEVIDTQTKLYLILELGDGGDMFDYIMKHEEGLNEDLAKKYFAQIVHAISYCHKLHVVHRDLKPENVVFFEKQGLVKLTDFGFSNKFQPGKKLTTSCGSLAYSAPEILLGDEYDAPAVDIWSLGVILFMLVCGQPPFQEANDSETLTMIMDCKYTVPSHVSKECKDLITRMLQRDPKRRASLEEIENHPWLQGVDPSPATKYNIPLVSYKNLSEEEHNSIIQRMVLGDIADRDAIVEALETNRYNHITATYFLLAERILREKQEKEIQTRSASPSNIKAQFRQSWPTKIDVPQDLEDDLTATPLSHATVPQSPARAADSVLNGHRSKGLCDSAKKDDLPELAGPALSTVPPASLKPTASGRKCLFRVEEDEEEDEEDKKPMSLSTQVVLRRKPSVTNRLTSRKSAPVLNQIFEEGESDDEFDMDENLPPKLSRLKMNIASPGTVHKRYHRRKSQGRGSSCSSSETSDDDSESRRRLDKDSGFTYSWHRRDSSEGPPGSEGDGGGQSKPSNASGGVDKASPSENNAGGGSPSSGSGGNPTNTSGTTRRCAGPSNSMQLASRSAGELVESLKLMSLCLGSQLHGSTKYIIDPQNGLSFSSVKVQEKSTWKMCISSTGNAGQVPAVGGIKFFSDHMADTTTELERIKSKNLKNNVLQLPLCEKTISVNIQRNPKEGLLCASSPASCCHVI
Compound,observed,action,technique,tested at,quantity,value
CNC(=O)Nc1ccc2c(c1)CC[C@@]21OC(=O)N(CC(=O)N(Cc2ccc(F)cc2)[C@@H](C)C(F)(F)F)C1=O,cell-free assay,,competition with immobilised ligand,1 µM,remaining binding,96%
c1ccc(CNc2nc(N3CCOc4ccccc43)nc3c2CCCC3)cc1,target engagement in cells,inhibitor,chemoproteomics,20 mM,inhibition,0.3%
Cc1sc(C(=O)NC2COC2)cc1-n1cc(NC(=O)Nc2c(F)cccc2Cl)cn1,enzyme activity,inhibitor,,10 µM,remaining activity,102%
COc1cccc2c(NCc3ccccc3)nc(-n3c(N)nc4ccccc43)nc12,target engagement in cells,inhibitor,chemoproteomics,20 mM,inhibition,1.2%
O=C(Nc1cnn(-c2csc(C(=O)NC3COC3)c2)c1)Nc1ccccc1Cl,enzyme activity,inhibitor,,5 µM,remaining activity,96.8%
Cc1cnc(NC2CCOCC2)nc1-n1cnc(C(=O)NC(CN)c2cc(F)cc(Cl)c2)c1 (stereo not drawn),enzyme activity,inhibitor,radiometric,1 µM,remaining activity,100%
Cc1ccc(NC(=O)c2ccc(C)c(C(F)(F)F)c2)cc1C#Cc1nn(C2CCC(O)CC2)c2ncnc(N)c12 (stereo not drawn),cell-free assay,,,10 µM,remaining signal,92%
CN1CC(Oc2cnc(C#N)cc2-c2ccn3nc(NC(=O)C4CC4)cc3c2)C1,enzyme activity,inhibitor,,1 µM,inhibition,-12%
C[C@@H]1CN(c2cc(-c3nn(C)c4ccc(OC5(C)CC5)cc34)ncn2)C[C@H](C)O1,cell-free assay,,competition with immobilised ligand,1 µM,remaining binding,92%
COc1cc(Cl)c(C(=O)N[C@@H](CN[C@H]2CC[C@@H](N)CC2)Cc2ccc(C#N)cc2)cc1-c1ccc(CN[C@H](C)c2ccc(C)cc2)o1,enzyme activity,inhibitor,,1 µM,remaining activity,104%
Cc1cc(NC(=O)c2cccc3cc(-c4cccc5[nH]nc(N)c45)ccc23)ccc1F,enzyme activity,inhibitor,,0.1 µM,activity vs control,109%
Nc1ncnc2occ(-c3ccc(NC(=O)Nc4cc(C(F)(F)F)ccc4F)cc3)c12,cell-free assay,inhibitor,,20 µM,remaining signal,64%
